ChEMBL document CHEMBL1833946, “Synthesis of β-functionalized temoporfin derivatives for an application in photodynamic therapy” (Bioorg Med Chem Lett, 2011)
The source made the active and inactive calls. The rule behind the calls is not given here.

Tests used:
HT-29 [1] = experiment: Cytotoxicity against human HT29 cells under dark condition at 10 uM after 24 hrs by XTT assay in presence of 10% heat-inactivated fetal calf serum; format: functional, cell-based
Summary of the method: (§1)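 HT-29 human colon adenocarcinoma cells seeded at 2 × 10⁴ cells/well. Incubated 24 h with 2 or 10 μM sensitizer (final, diluted from 2 mM DMSO stock) in phenol-red-free RPMI 1640 with 10% FCS. Cells kept without irradiation for dark toxicity. Viability measured by XTT absorbance.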

HT-29 [2] = experiment: Cytotoxicity against human HT29 cells under dark condition at 2 uM after 24 hrs by XTT assay in presence of 10% heat-inactivated fetal calf serum; format: functional, cell-based; summary of the method: as §1
[3] = Chemical stability of the compound; format: physicochemical
HT-29 [4] = experiment: Phototoxicity against human HT29 cells irradiated with 652 nm diode laser at the rate of 50 J/cm'2 at 10 uM after 24 hrs by XTT assay in presence of 10% heat-inactivated fetal calf serum; format: functional, cell-based
Summary of the method: (§2)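 HT-29 cells seeded at 2 × 10⁴ cells/well. Loaded 24 h with 2 or 10 μM sensitizer (final; from 2 mM DMSO stock kept dark at 4 °C) in phenol-red-free RPMI 1640 plus 10% FCS. Irradiated at room temperature with a 652 nm diode laser, 100 mW/cm², 50 J/cm². Viability read by XTT absorbance.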

HT-29 [5] = experiment: Phototoxicity against human HT29 cells irradiated with 652 nm diode laser at the rate of 50 J/cm'2 at 2 uM after 24 hrs by XTT assay in presence of 10% heat-inactivated fetal calf serum; format: functional, cell-based; summary of the method: as §2

| Structure (SMILES) | Activity (HT-29 [1]) | Activity (HT-29 [2]) | Stability [3] | Activity (HT-29 [4]) | Activity (HT-29 [5]) |
| --- | --- | --- | --- | --- | --- |
| CCCCCCC1(O)c2nc(c(-c3cccc(O)c3)c3ccc([nH]3)c(-c3cccc(O)c3)c3nc(c(-c4cccc(O)c4)c4ccc([nH]4)c2-c2cccc(O)c2)C=C3)C1(O)CCCCCC (stereo not given) | inactive | inactive | Stable | Active | Active |
| Oc1cccc(-c2c3nc(c(-c4cccc(O)c4)c4ccc([nH]4)c(-c4cccc(O)c4)c4nc(c(-c5cccc(O)c5)c5ccc2[nH]5)C(O)(c2cc(C(F)(F)F)cc(C(F)(F)F)c2)C4(O)c2cc(C(F)(F)F)cc(C(F)(F)F)c2)C=C3)c1 (stereo not given) | inactive | inactive | Stable | Active | inactive |
| Oc1cccc(-c2c3nc(c(-c4cccc(O)c4)c4ccc([nH]4)c(-c4cccc(O)c4)c4nc(c(-c5cccc(O)c5)c5ccc2[nH]5)C(O)(C(F)(F)F)C4(O)C(F)(F)F)C=C3)c1 (stereo not given) | inactive | inactive | Stable | Active | Active |
